According to the EternaBench riboswitch data:

Test system: MS2 coat protein
Test: apparent Kd, MS2 coat protein; higher = weaker binding; RNA-MaP array; FMN 200 µM where present
Outline: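 SNAP-549-labelled MS2 coat protein, doubled from 0.7 or 1.5 nM to 3 µM, was titrated over designs transcribed by stalled E. coli RNA polymerase on Illumina sequencing-chip clusters. Titrations were run without and then with constant ligand in 100 mM Tris-HCl pH 7.5, 80 mM KCl, 4 mM MgCl2, BSA, DTT, yeast tRNA and Tween-20. The apparent Kd is the median of filtered per-cluster fits to green signal normalised to red-channel RNA signal and control-cluster median Fmax.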

[1] = designed as: OFF switch for flavin mononucleotide, no ligand
[2] = ligand present: flavin mononucleotide, designed as: OFF switch for flavin mononucleotide
[3] = designed as: ON switch for flavin mononucleotide, no ligand
[4] = ligand present: flavin mononucleotide, designed as: ON switch for flavin mononucleotide

Sequence | apparent Kd [1] [nM] | apparent Kd [2] [nM] | apparent Kd [3] [nM] | apparent Kd [4] [nM]
AACUCGUCAGGAUAUGCGCGCAGUUAAUACGCUUCGCAAUUGCAGAAGGGACAUGAGGAUCACCCAUGUAAAUA | 32.1 | 33.1 | – | –
AGCACGAAAGUGCAACGAUGUACGAGAAGGACAUGAGGAUCACCCAUGUUGCUGUAACUGCUUAUGUAGGAUAUCGUACAUCGA | – | 7.01 | – | –
CUUUUGUGAGGAUAUCAGUAGUAAAAAAAUAAAAUUACUACUGAGAAGGCACAUGAGGAUCACCCAUGUCUUUC | 122 | 76.8 | – | –
AGUGCUAUGUAGAAGGCAGAUCUGAUUCAGAUCUGAGGAUAUACAUGAGGAUCACCCAUGUUAUGCACCAGCACGAGAGUGCAC | 7.91 | 16.8 | – | –
CCGCAAAAGCAGGAUAUCGUAUCGGAUACGAUACGAGAAGGGCUAACAUGAGGAUCACCCAUGUGUCCUAGCGG | 16.9 | 25.6 | – | –
AAUCGAUCAACAGGAUAUGCGCAAUGAUCUGAACAUGAGGAUCACCCAUGUGCAGAAGGGUUGGUCAUCUUUUGGGACGAGACA | 101 | 311 | – | –
AGUGUGUGGCAGGAUAUGCUGUUGAUUCGGGCAGCAGAAGGGUCUACAUGAGGAUCACCCAUGUAAGCGGUUGA | 257 | 413 | – | –
GCGGAACAUGAGGAUCACCCAUGUAUCCCAAAUAUGGACUCACAGGAUAUCCCGAGUUUCCAGUGGGAGAAGGGUGACUCCAGA | – | – | 21.7 | 11.1
GCGCCAUCGUGAGAUGGCGUAACGACAUGAGGAUCACCCAUGUAGGAUAUCGAUUGCUUUGCAGUCGAGAAGGGCAAGGUAAGU | 30.7 | 38.1 | – | –
AAAAAACAUGAGGAUCACCCAUGUGAGGAUAUUAAAAAUAAGAAGGCAUAAAAAAAAAUAAGAAGGCACAUGAA | 31.7 | 44.8 | – | –
CUUAGUUUGUAGAAGGGUGACAUGAGGAUCACCCAUGUGCGUCGCCUGGAAGACCAGGGUACGCCACAGGAUAUACAAAGUAAG | – | – | 46.7 | 23.1
CUACGGGACGGAGAUCGUGGUGAAGUAGAAGGGUGAGAUGACAUGAGGAUCACCCAUGUAGUAGCGCAGGAUAUACGGCACCGG | – | – | 388 | 103
AGCACGAAAGUGCAACGAUGUAGCAGAAGGACAUGAGGAUCACCCAUGUAACGAGUAACUCGAAUGUAGGAUAUGCUACAUCGA | 25 | 157 | – | –
CGCUGUCACGCAGGAUAUGCAUUGGAUUCCAAUGCAGAAGGGCGAUUACAUGAGGAUCACCCAUGUGUUGACAGUGAAGAAGAG | – | – | 1250 | 76.3
UUUUAGUGAGGAUAUACAUUUUUUUAAUUAUUUAUAAUAUUACAUGAGGAUCACCCAUGUAGAAGGCACAUUUU | 24.3 | 22.4 | – | –
GCUGCAUGCAGAGGAUAUGACACAUGAGGAUCACCCAUGUAAUAAAUGAGAUUUUCGAAUGUAUCUCAGAAGGCUGCAUGCAGC | 16.6 | 89.4 | – | –
CUCCGGCGUGUAGGAUAUGGAUCCGAUUAGGAUCCAGAAGGACAUGAGGAUCACCCAUGUACAUGUAAACAGUCAUCACCGGAU | 8.57 | 37.2 | – | –
UUGAAUUGAAACAUGAGGAUCACCCAUGUGUCAUAAUUGACAUAGGAUAUGUAUAUACUUUUAUAAUAGAAGGAUGACGAUACU | – | – | 15.6 | 12.7
GUAAGAAAUACAGGAUAUGUUAGUUUUAAGUGUAUUGGUUAUUACUUAAUUACAGAAGGGUAUUACAUGAGGAUCACCCAUGUA | – | – | 14.8 | 9.06
UUUUUAUUUGCAGGAUAUUGUAUUUUAUUACAUCAAGAAGGGCAUUACAUGAGGAUCACCCAUGUCAUCCUAUGGUUAACUAGU | 9.62 | 9.77 | – | –
UUAAUUAACAAGAAGGCUUACAUGAGGAUCACCCAUGUUGUACAUGGAUAAAGAGGAUAUUGCUAAUAAUUAUUUAUCUUAAUU | 61.5 | 37.3 | – | –
UUAUUUAUACAAGGAUAUCUAUUAUAUUCACAUCCUACAUGAGGAUCACCCAUGUUAUAUAUUUUAGAGAAGGUGUAUUGUCUG | – | – | 27.2 | 30.8
AAUAAACUCACAGGAUAUAGCAGAUGUCGCGUGAACUUACAGGCGACGAGGCUAGAAGGGUGACCACAUGAGGAUCACCCAUGU | – | – | 738 | 103
UACCUGAGGCAAAGCUUUAGGUAUACAUGAGGAUCACCCAUGUAGGAUAUGGUAGGCUUUGCUUACCAGAAGGACAUGUAAAUU | 20.5 | 67.8 | – | –
UCGGCGCGAGGAUAUGCGGUUCCUCCCUCGGGCCGGAGCGUACAUGAGGAUCACCCAUGUAGAAGGCGCGCCGC | 13.9 | 15.1 | – | –
UUACUGAUAUAGAAGGGUAUAUGGGAAUUACAUGAGGAUCACCCAUGUUUUAUAGGAUAUGUAUAUAGUAUUUAAUCAAGUUUA | 34.6 | 27.1 | – | –
GGCACUAUCACAGGAUAUGCUUUCCUUUGGGAAGCAGAAGGGUGUAACAUGAGGAUCACCCAUGUGGUGCCAGGGCGUGAGCCC | – | – | 114 | 10.9
AUUUAUGGCCAGAAGGACAUGAGGAUCACCCAUGUAGGAUAUGGACGAUUUUGCUCGACGGUUUGUUAAGGAAGCACCGGUGGU | – | – | 12.4 | 6.52

Sequence | apparent Kd [1] [nM] | apparent Kd [2] [nM] | apparent Kd [3] [nM] | apparent Kd [4] [nM]
UUUCUUGGGCAAGGAUAUCCUGUGCGGUUCCGGCUCGUGUCUGUCACAUGAGGAUCACCCAUGUGGGAGAAGGUGCCUGCGGUA | 6.41 | 6.77 | – | –
AAAUCAGCAGGAUAUGCGAUGUUAUGCUAGAUAGCGGGACCACAUGAGGAUCACCCAUGUAGAAGGGCUAGAUA | 34.9 | 16.8 | – | –
AGAUAUAUACAUGAGGAUCACCCAUGUUAAUAGGUGUUUGUCAGAAGGCAUUAUGAGAGAAUUAAUGAGGAUAUGAAGUAUCAU | – | – | 37.3 | 23
CCGGAACAUGAGGAUCACCCAUGUGAGGAUAUCGUACGUUCGUCGAUAGACGAUCGUACGAGAAGGCACGCCGG | 18.2 | 17.3 | – | –
CAUCCGAAUGAGAAGGGUCACAUGAGGAUCACCCAUGUGACCUCAUCGAUGACAGGAUAUCAUGGGUGGCAGUGUAAAGUUGGC | 6.6 | 7.04 | – | –
GGAUGACAAAGUCAUCCAAUUCGAACAUGAGGAUCACCCAUGUAGGAUAUGCUACACAAAGUGUAGCAGAAGGACAUGUGCUUU | 36.5 | 169 | – | –
AAUAAACUCACAGGAUAUAGCAGAGGUCGCGUGAACUUACAGACGACGAUGCUAGAAGGGUGACCACAUGAGGAUCACCCAUGU | – | – | 591 | 151
CGUAGGAUCCAGAAGGCAUGAAACAUGAGGAUCACCCAUGUAAAAGACAUGAGGAUAUGGAUCCUACGAAAAGUGCGAAAGCAC | – | – | 3.69 | 3.4
UGGGCUACCACAGGAUAUGCUACAUGAGGAUCACCCAUGUAAAGAAAAUCGGCAGAAGGGUGGUUAGUGCAGCAUGAAGGAGCC | – | – | 28.9 | 10.8
GAUUAACAUGAGGAUCACCCAUGUGAGGAUAUUGACUUGCUCACUUUCCCAUUCGAGUCGAGAAGGCGCAUCUU | 28.7 | 29 | – | –
GCGGAACAUGAGGAUCACCCAUGUAUCCGAAAUAUGGACUCACAGGAUAUCCAGAGUUGCCAAUCGGAGAAGGGUGACUCCAGC | – | – | 14.4 | 8.29
CUCGUGUGAGGAUAUUCGGGCGGGCUCGUUUGGGUUUGUUUGGAGAAGGUACAUGAGGAUCACCCAUGUGCUGG | 51 | 175 | – | –
CUUUUGUGAGGAUAUCAGUAGUAAAAAAAUUAAAUUACUACUGAGAAGGCACAUGAGGAUCACCCAUGUUCCUC | 39.1 | 262 | – | –
AUUAUGUUAGGAUAUGCUUAUGGUGGAUAGUCCAGUGUGGUGCAGAAGGGACAUGAGGAUCACCCAUGUGCUGA | 53.8 | 60.6 | – | –
GGACGGUUCGUCAGGAUAUGCUCUACCUCGGUAGAGCAGAAGGGACAUGAGGAUCACCCAUGUGAGAACUGUUC | 18.4 | 17.3 | – | –
CAGCUACCCGAUAUGGGUUCAUGUGCAGAAGGCCAGGUACAUGAGGAUCACCCAUGUAAAGAUAUGGAGGAUAUGUUAGUGAAU | – | – | 149 | 8.99
CUGAUGUCAGGAUAUCGGUGGCUCACUUGUGUGUGCCAGACCGAGAAGGGACAUGAGGAUCACCCAUGUUUCUA | 21.1 | 93.4 | – | –
AAGAAGGACGCAGGAUAUCCAGGACCUCCCGCAGGAGAAGGGCGAGACACGUGGAUCACCCAGACAUGAGGAUCACCCAUGUAG | 15.6 | 14.2 | – | –
UAAUAGUGUGUUAGGAUAUGCUGGUCGAAAGAUCAGCAGAAGGAACAUGAGGAUCACCCAUGUAGAGUAUUUUA | 21.3 | 62.4 | – | –
AACACGAGAGGUGUUGUCUAAUCACAUGAGGAUCACCCAUGUAAGGAUAUCGCGGCUAUCGGCAUCGAGAAGGUACAGGGUGCA | 165 | 58.9 | – | –
CGUGACUCAGGAUAUCUAUAGUAUCACAUGAGGAUCACCCAUGUCCAGCGAAAGCUGGAGGGAGAAGGGAGUCACG | 266 | 53.9 | – | –
CUGAGCAAUGUAGGAUAUCGACUGGAUAACAGUCGAGAAGGACAUGAGGAUCACCCAUGUAAAUGAGUGAAUAAUAAAGCUCAG | 1070 | 331 | – | –
ACGUUUUAUGCAGGAUAUUGACAUAUAUUUAAACAAGAAGGGCAUUACAUGAGGAUCACCCAUGUUAUCAUGGUAUUUAAGUUC | 64.1 | 63.2 | – | –
CUGUUACAUGAGGAUCACCCAUGUAAGGAUAUCUGCCACUAGAGGGUCACUUUGGGAUGGAGAAGGUACACGGG | 34.6 | 68.6 | – | –
UGCAUGGUAGGAUAUACGGAACAUUAGGGUUUGUUGUGUGGACAUGAGGAUCACCCAUGUAGAAGGGCCGUGCU | 45.5 | 78.6 | – | –
GUUUCGGGAGGAUAUGCGUGGAUUAUUUUCGUAUGUUGUUUACAUGAGGAUCACCCAUGUAGAAGGUCUGGAGC | 42.8 | 228 | – | –
AUAAUACAUGAGGAUCACCCAUGUAAUUUAACUUGUAAGAUCAAGGAUAUCAGCUCGAUUAGAGCUGAGAAGGUGAUCACAUGU | – | – | 154 | 229
